Test results as given in the EternaBench riboswitch data.

Tested on: MS2 coat protein
Test: apparent Kd, MS2 coat protein; higher = weaker binding; RNA-MaP array; FMN 200 µM where present
Outline: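 Each design was made on Illumina sequencing-chip clusters by stalled E. coli RNA polymerase and titrated with SNAP-549-labelled MS2 coat protein from 0.7 or 1.5 nM, doubling to 3 µM, in the absence and then the presence of constant ligand. The buffer was 100 mM Tris-HCl pH 7.5, 80 mM KCl, 4 mM MgCl2, BSA, DTT, yeast tRNA and Tween-20. The apparent Kd is the median of filtered per-cluster fits of binding curves, with green signal normalised to red-channel RNA signal and control-cluster median Fmax.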

[1] = designed as: OFF switch for flavin mononucleotide, no ligand
[2] = ligand present: flavin mononucleotide, designed as: OFF switch for flavin mononucleotide
[3] = designed as: ON switch for flavin mononucleotide, no ligand
[4] = ligand present: flavin mononucleotide, designed as: ON switch for flavin mononucleotide

Row | Sequence | apparent Kd [1] | apparent Kd [2] | apparent Kd [3] | apparent Kd [4]
1 | GUCAAGUGAGGAUAUGAUUGUACAACAGACUAACAUCUACAUCAGAAGGCACAUGAGGAUCACCCAUGUUUGUC | 17.7 nM | 15.8 nM |  | 
2 | AAAGACAGACAUGAGGAUCACCCAUGUUACGAAGAUAAUGGGAGAAGGGCGAUUGCAAAGCAAUCGCAGGAUAUUCAUAUUGUC |  |  | 39.6 nM | 10.8 nM
3 | AAGAAGUCAGGAUAUCCUGCUCGUCACUUGCGUGAUGAGUAGGAGAAGGGACAUGAGGAUCACCCAUGUAAAGA | 54.3 nM | 51.5 nM |  | 
4 | AGUCCGGAACAGAAGGACAUGAGGAUCACCCAUGUAGGAUAUGUUGUGCGGCGUUAGGGAGGUGCCUGCGUGUGGGCGGAUCUC |  |  | 14.1 nM | 6.56 nM
5 | AUGAAAGUAACACAGGAUAUCCAGGAUACAACAUGAGGAUCACCCAUGUACAUACGAACGUAUAAGGAGAAGGGUGGAUGAUCUUC |  |  | 215 nM | 264 nM
6 | AGUACUACAGGAUAUACGAGGGAGGUCCACGUGACCCUUUUACAUGAGGAUCACCCAUGUAGAAGGGUAGUACA | 23.3 nM | 26.8 nM |  | 
7 | AGGAACAUGAGGAUCACCCAUGUUAGAGACCUCAUGCGAUGUAGAAGGAUAAUCCGAGAAGAGGUAUAGGAUAUACAUGAGAAA | 208 nM | 171 nM |  | 
8 | GCAAGAACGGGUCAGUCCCAGAUGAGAAGGGUAGGUGGCGAUGAGUACAUGAGGAUCACCCAUGUACAGGAUAUCAUCAUUGUA | 7.63 nM | 8.66 nM |  | 
9 | GCCGUAAGUGUGAGGAUAUACCUAUGGAAACAUAGGUAGAAGGCACAUGAGGAUCACCCAUGUUCUUAAUCGGC | 134 nM | 329 nM |  | 
10 | UCAGGCUUCGAGAAGGACAUGAGGAUCACCCAUGUGCGUGUGAAGCAGCCGUGAGGCUGCAUCAUGUAGGAUAUCGGAGUCUGC | 82 nM | 418 nM |  | 
11 | AAUCAGCGGAACUUGACAUCCUUACAUGAGGAUCACCCAUGUCAGGAUAUAUGCUCUCGAGCUGCAUAGAAGGGACAUAGUGGG | 37.7 nM | 56 nM |  | 
12 | AUUUAACAUGAGGAUCACCCAUGUGAGGAUAUGUCCAUUUUAAACAAAUAGGAUAUGGACAGAAGGCACACCGG | 162 nM | 366 nM |  | 
13 | GGAGCACGCACAGGAUAUCCGGCGGCGCUCGUCGGAGAAGGGUGACAUGAGGAUCACCCAUGUACGUGCAACCCAGUUUGAGAG |  |  | 122 nM | 44.8 nM
14 | CAUUAAUUCAUUAUAGUAAUUUUACAGGAUAUGUAACAUGAGGAUCACCCAUGUAUUCUUGGUUAACAGAAGGGUAUUACUUGU | 19.3 nM | 29.7 nM |  | 
15 | AGGACGGGUAAGAAGGCGUUCUCACAUGAGGAUCACCCAUGUCGAAGGAUGAGGAUAUUGGCCGAGGGUGGCGUUUUGUGACGA |  |  | 30.9 nM | 9.35 nM
16 | UAUAUAUAGUAAGGAUAUGUAUUUAUAUUAUAAACAGAAGGUACUGACAUGAGGAUCACCCAUGUUUUAGUGUGGGCAUGUAGA | 77.9 nM | 114 nM |  | 
17 | UCUCGACAUGAGGAUCACCCAUGUCAGGAUAUUGUGUUUGAGGUUUUUUACCUUUUGACAAGAAGGGAUGUGUG |  | 30.4 nM |  | 
18 | GUAGCAUGAUUAGGAUAUUCAGCGAGUAGAUUGACAUGAGGAUCACCCAUGUGGCGAAAGCCGAGGGAGAAGGGAUGAUGCUAC |  |  | 34.9 nM | 25 nM
19 | GGAGCACACAUUAACAUGAGGAUCACCCAUGUCAAAAGACAUGAGGAUAUGGAUCCGAAAAGGAUCCAGAAGGCAUGGCGCUCC |  |  | 103 nM | 9.9 nM
20 | CCGGAAACGGGUAGCUGACAUGAGGAUCACCCAUGUGUUACACAGGAUAUGGAUCCUAAUUGGAUCCAGAAGGGUGUCAGCUAC |  |  | 220 nM | 36.5 nM
